Measured values from different studies.
Each line is one published result; the experiments were not run side by side.
Grm8: Metabotropic glutamate receptor 8 (Grm8, Rattus norvegicus, UniProt P70579)
Melanocortin receptor 3: Melanocortin receptor 3 (Mus musculus, UniProt P33033)
TLR7: Toll-like receptor 7 (TLR7, Homo sapiens, UniProt Q9NYK1)
CHRM1: Muscarinic acetylcholine receptor M1 (CHRM1, Homo sapiens, UniProt P11229)

N[C@@H](CCC(=O)O)C(=O)O — EC50 (Grm8; ion flux; agonist): 6.3 µM
CCCC[C@H](NC(=O)[C@@H](NC(=O)[C@@H](N)Cc1ccc(O)cc1)C(C)C)C(=O)NCC(=O)N[C@@H](Cc1c[nH]cn1)C(=O)N[C@@H](Cc1ccccc1)C(=O)N[C@@H](CCCNC(=N)N)C(=O)N[C@H](Cc1c[nH]c2ccccc12)C(=O)N[C@@H](CC(=O)O)C(=O)N[C@@H](CCCNC(=N)N)C(=O)N[C@@H](Cc1ccccc1)C(=O)NCC(=O)O — EC50 (Melanocortin receptor 3; reporter gene; agonist): 0.04 µM
CCCCOc1nc(N)c2[nH]c(=O)n(CCN3CCNCC3)c2n1 — EC50 (TLR7; reporter gene; agonist): 10 µM
CCCC[C@H](NC(=O)[C@@H](NC(=O)[C@@H](N)Cc1ccc(O)cc1)C(C)C)C(=O)NCC(=O)N[C@@H](Cc1c[nH]cn1)C(=O)N[C@@H](Cc1ccccc1)C(=O)N[C@@H](CCCN=C(N)N)C(=O)N[C@@H](Cc1c[nH]c2ccccc12)C(=O)N[C@@H](CC(=O)O)C(=O)N[C@@H](CCCN=C(N)N)C(=O)N[C@@H](Cc1ccccc1)C(=O)NCC(=O)O — EC50 (Melanocortin receptor 3; reporter gene; agonist): 0.068 µM
CC(=O)c1cc([N+](=O)[O-])c(Sc2cccc(Cl)c2Cl)s1 — EC50 (Collagenase 3 (MMP13, Homo sapiens, UniProt P45452); enzyme activity; inhibitor): > 50 µM
CCn1c(-c2nc3ccc(C(=O)N4CCCC(N)C4)cc3n2C)cc2ccccc21 (centres unmarked) — EC50 (CHRM1; calcium signal; agonist): 15.8 µM
CCCCOc1nc(N)c2[nH]c(=O)n(C3CNC3)c2n1 — EC50 (TLR7; reporter gene; agonist): 286 µM
CCNC(=O)C1OC(n2cnc3c(N)nc(NN=CC4CCC=CO4)nc32)C(O)C1O (centres unmarked) — EC50 (Adenosine receptor A2b (ADORA2B, Homo sapiens, UniProt P29275); GTPγS binding; agonist; cell membranes): 31 µM
CCn1c(-c2nc3cc(C(=O)N4CCC[C@@H](N)C4)cc(OC)c3n2C)cc2cccnc21 — EC50 (CHRM1; calcium signal; agonist): 7.94 µM
C[C@]12CCC3=C4CCC(=O)C=C4CC[C@H]3[C@@H]1CC[C@@]2(O)CC#N — EC50 (Progesterone receptor (PGR, Homo sapiens, UniProt P06401); reporter gene; agonist): 0.0036 µM
CSCC[C@H](NC(=O)[C@@H](NC(=O)[C@@H](N)Cc1ccc(O)cc1)C(C)C)C(=O)NCC(=O)N[C@@H](Cc1c[nH]cn1)C(=O)N[C@@H](Cc1ccccc1)C(=O)N[C@@H](CCCNC(=N)N)C(=O)N[C@@H](Cc1c[nH]c2ccccc12)C(=O)O — EC50 (Melanocortin receptor 3; reporter gene; agonist): 2.8 µM
COC(=O)c1ccc(-n2c(C)cc(C(=O)CSc3ccc(NC(C)=O)cc3)c2C)cc1 — EC50 (Grm8; calcium signal; positive allosteric modulator): 0.851 µM
CSCC[C@H](N)C(=O)NCC(=O)N[C@@H](Cc1c[nH]cn1)C(=O)N[C@@H](Cc1ccccc1)C(=O)N[C@@H](CCCNC(=N)N)C(=O)N[C@@H](Cc1c[nH]c2ccccc12)C(=O)O — EC50 (Melanocortin receptor 3; reporter gene; agonist): 22.4 µM
CC[C@@H]1SC2(CCN(C)CC2)NC1=O — EC50 (Muscarinic acetylcholine receptor M4 (Rattus norvegicus, UniProt P08485); calcium signal; agonist): > 50 µM
